Measured values reported in ChEMBL document CHEMBL1121663, “(Acylaryloxy)acetic acid diuretics. 3. 2,3-Dihydro-5-acyl-2-benzofurancarboxylic acids, a new class of uricosuric diuretics” (1981).

Assays:
[1] = Compound was tested for natriuretic activity in chimpanzee at 5 mg/kg dose activity is measured as ratio of clearance of urate / […]; Curate/Cinulin; type: functional
Summary of the method: (§1)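 Inulin iv gave GFR; urate and inulin clearances and Na+, K+, Cl- excretion were measured by AutoAnalyzer. Controls were three 20-min periods; compound was given orally in aqueous solution via nasal catheter. Response was the mean of eight 15-20 min periods, reported as treatment minus control from single experiments.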

[2] = tested on: Pan troglodytes; assay: Compound was tested for natriuretic activity in chimpanzee at 5 mg/kg dose activity is measured as microequivalent of Na+/minute; muequiv of Na+/min; type: functional; summary of the method: as §1
[3] = tested on: Rattus norvegicus; assay: Natriuretic activity in rats at 27 mg/kg of dosage; mequiv of Na; type: functional
Summary of the method: (§2)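 Rats housed three per metabolism cage received placebo vehicle or compound as a suspension in a final volume of 5.0 mL orally, with placebo groups run concurrently. Urine was collected over 0–5 h and analysed for Na+, K+ and Cl− by standard methods. Values are mequiv per cage, given as geometric means of three cages per dose level.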

[4] = tested on: Canis familiaris; assay: Compound was tested for diuretic activity in dogs at 5 mg/kg dose after intravenous administration measured as microequivalent of K+/minute; 6/36 (Control/Drug treated); type: functional, Canis lupus familiaris, Urine
Summary of the method: (§3)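 Intravenous dog clearance study. A priming iv injection of 1.5 mL/kg isoosmotic pH 7.4 phosphate buffer (20 mg PO4/kg) was given first. This was followed by infusion of 3 mL/min pH 7.4 buffer containing 4% mannitol (6.9 mg PO4/min) throughout the experiment. Urinary Na+, K+ and Cl- were measured by standard methods. Each value is the mean of the two highest consecutive 15-min collections.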

[5] = tested on: Canis familiaris; assay: Compound was tested for diuretic activity in dogs at 5 mg/kg dose after intravenous administration measured as microequivalent of Cl-/minute; 5/102 (Control/Drug treated); type: functional, Canis lupus familiaris, Urine; summary of the method: as §3
[6] = tested on: Rattus norvegicus; assay: Natriuretic activity in rats at 81 mg/kg of dosage; mequiv of Na; type: functional; summary of the method: as §2
[7] = tested on: Rattus norvegicus; assay: Natriuretic activity in rats at 3 mg/kg of dosage; mequiv of Na; type: functional; summary of the method: as §2
[8] = tested on: Canis familiaris; assay: Compound was tested for diuretic activity in dogs at 5 mg/kg dose after intravenous administration measured as microequivalent of Na+/minute; 20/108 (Control/Drug treated); type: functional, Canis lupus familiaris, Urine
[9] = tested on: Rattus norvegicus; assay: Natriuretic activity in rats at 9 mg/kg of dosage; mequiv of Na; type: functional; summary of the method: as §2
[10] = tested on: Canis familiaris; assay: Compound was tested for diuretic activity in dogs at 5 mg/kg dose after intravenous administration, activity is expressed as urine volume
[11] = tested on: Canis familiaris; assay: Compound was tested for diuretic activity in dogs at 5 mg/kg dose after intravenous administration measured as microequivalent of Na+/minute; 46/767 (Control/Drug treated); type: functional, Canis lupus familiaris, Urine
[12] = tested on: Canis familiaris; assay: Compound was tested for diuretic activity in dogs at 5 mg/kg dose after oral administration measured as microequivalent of Na+/minute; type: functional, Canis lupus familiaris, Urine
Summary of the method: (§4)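 Oral dog test: water loading (250 mL po, then 500 mL 1 h later). One hour later bladders were emptied by catheter and compound or placebo given in gelatin capsules. Dogs were kept in metabolism cages. Voided urine plus catheterized bladder urine was pooled at 5 h, and Na+, K+ and Cl- were measured by standard methods. Geometric means are reported.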

[13] = tested on: Canis familiaris; assay: Compound was tested for diuretic activity in dogs at 5 mg/kg dose after oral administration measured as microequivalent of K+/minute; type: functional, Canis lupus familiaris, Urine; summary of the method: as §4
[14] = tested on: Canis familiaris; assay: Compound was tested for diuretic activity in dogs at 5 mg/kg dose after oral administration measured as microequivalent of Cl-/minute; type: functional, Canis lupus familiaris, Urine; summary of the method: as §4
[15] = tested on: Canis familiaris; assay: Compound was tested for diuretic activity in dogs at 5 mg/kg dose after intravenous administration measured as microequivalent of Na+/minute; 22/144 (Control/Drug treated); type: functional, Canis lupus familiaris, Urine
[16] = tested on: Canis familiaris; assay: Diuretic activity in dogs following 5 mg/kg oral administration.
[17] = tested on: Canis familiaris; assay: Compound was tested for diuretic activity in dogs at 5 mg/kg dose after intravenous administration measured as microequivalent of Cl-/minute; 9/132 (Control/Drug treated); type: functional, Canis lupus familiaris, Urine; summary of the method: as §3
[18] = tested on: Canis familiaris; assay: Compound was tested for diuretic activity in dogs at 5 mg/kg dose after intravenous administration measured as microequivalent of Cl-/minute; type: functional, Canis lupus familiaris, Urine; conditions: in the assay text read “oral” for “intravenous”
[19] = tested on: Canis familiaris; assay: Compound was tested for diuretic activity in dogs at 5 mg/kg dose after intravenous administration measured as microequivalent of K+/minute; type: functional, Canis lupus familiaris, Urine; conditions: in the assay text read “oral” for “intravenous”
[20] = tested on: Canis familiaris; assay: Compound was tested for diuretic activity in dogs at 5 mg/kg dose after oral administration measured as microequivalent of Na+/minute
[21] = tested on: Canis familiaris; assay: Compound was tested for diuretic activity in dogs at 5 mg/kg dose after intravenous administration measured as microequivalent of Cl-/minute; 43/54 (Control/Drug treated); type: functional, Canis lupus familiaris, Urine; summary of the method: as §3
[22] = tested on: Canis familiaris; assay: Compound was tested for diuretic activity in dogs at 5 mg/kg dose after intravenous administration measured as microequivalent of K+/minute; 6/35 (Control/Drug treated); type: functional, Canis lupus familiaris, Urine; summary of the method: as §3
[23] = tested on: Canis familiaris; assay: Compound was tested for diuretic activity in dogs at 5 mg/kg dose after intravenous administration measured as microequivalent of Na+/minute; 11/118 (Control/Drug treated); type: functional, Canis lupus familiaris, Urine
[24] = tested on: Canis familiaris; assay: Compound was tested for diuretic activity in dogs at 5 mg/kg dose after intravenous administration measured as microequivalent of K+/minute; 4/19 (Control/Drug treated); type: functional, Canis lupus familiaris, Urine; summary of the method: as §3
[25] = tested on: Canis familiaris; assay: Compound was tested for diuretic activity in dogs at 5 mg/kg dose after intravenous administration measured as microequivalent of Na+/minute; 12/166 (Control/Drug treated); type: functional, Canis lupus familiaris, Urine
[26] = tested on: Canis familiaris; assay: Compound was tested for diuretic activity in dogs at 5 mg/kg dose after intravenous administration measured as microequivalent of Cl-/minute; 5/156 (Control/Drug treated); type: functional, Canis lupus familiaris, Urine; summary of the method: as §3
[27] = tested on: Canis familiaris; assay: Compound was tested for diuretic activity in dogs at 5 mg/kg dose after intravenous administration measured as microequivalent of K+/minute; 15/33 (Control/Drug treated); type: functional, Canis lupus familiaris, Urine; summary of the method: as §3
[28] = tested on: Canis familiaris; assay: Compound was tested for diuretic activity in dogs at 5 mg/kg dose after intravenous administration, activity is expressed as urine volume; 1/6; type: functional, Canis lupus familiaris
[29] = tested on: Canis familiaris; assay: Compound was tested for diuretic activity in dogs at 5 mg/kg dose after intravenous administration measured as microequivalent of Na+/minute; 4/193 (Control/Drug treated); type: functional, Canis lupus familiaris, Urine
[30] = tested on: Canis familiaris; assay: Compound was tested for diuretic activity in dogs at 5 mg/kg dose after intravenous administration measured as microequivalent of K+/minute (Control/Drug treated); type: functional, Canis lupus familiaris, Urine; conditions: in the assay text read “oral” for “intravenous”
[31] = tested on: Canis familiaris; assay: Compound was tested for diuretic activity in dogs at 5 mg/kg dose after intravenous administration measured as microequivalent of Cl-/minute (Control/Drug treated); type: functional, Canis lupus familiaris, Urine; conditions: in the assay text read “oral” for “intravenous”
[32] = tested on: Canis familiaris; assay: Compound was tested for diuretic activity in dogs at 5 mg/kg dose after oral administration measured as microequivalent of Na+/minute; remark: listed apart in the source
[33] = tested on: Canis familiaris; assay: Compound was tested for diuretic activity in dogs at 5 mg/kg dose after oral administration, activity is expressed as urine volume
[34] = tested on: Canis familiaris; assay: Compound was tested for diuretic activity in dogs at 5 mg/kg dose after intravenous administration measured as microequivalent of Na+/minute; 5/95 (Control/Drug treated); type: functional, Canis lupus familiaris, Urine
[35] = tested on: Canis familiaris; assay: Compound was tested for diuretic activity in dogs at 5 mg/kg dose after intravenous administration measured as microequivalent of Cl-/minute; 4/72 (Control/Drug treated); type: functional, Canis lupus familiaris, Urine; summary of the method: as §3
[36] = tested on: Canis familiaris; assay: Compound was tested for diuretic activity in dogs at 5 mg/kg dose after intravenous administration, activity is expressed as urine volume; 1/2; type: functional, Canis lupus familiaris
[37] = tested on: Canis familiaris; assay: Compound was tested for diuretic activity in dogs at 5 mg/kg dose after intravenous administration measured as microequivalent of K+/minute; 6/37 (Control/Drug treated); type: functional, Canis lupus familiaris, Urine; summary of the method: as §3
[38] = tested on: Rattus norvegicus; assay: Compound was tested for natriuretic activity in rats at 3 mg/kg of dosage; mequiv of Na+ x 100/cage; type: functional; summary of the method: as §2
[39] = tested on: Canis familiaris; assay: Compound was tested for diuretic activity in dogs at 5 mg/kg dose after intravenous administration, activity is expressed as urine volume; 0.4/2; type: functional, Canis lupus familiaris
[40] = tested on: Canis familiaris; assay: Compound was tested for diuretic activity in dogs at 5 mg/kg dose after intravenous administration measured as microequivalent of Na+/minute; 3/84 (Control/Drug treated); type: functional, Canis lupus familiaris, Urine

SMILES	Ratio [1]	Oral activity [2]	Oral activity [3]	Oral activity [6]	Oral activity [7]	Oral activity [9]	Oral activity [12]	Oral activity [13]	Oral activity [14]	Urine volume [16] [mL]	other results
O=C(Cc1ccccc1)c1cc2c(c(Cl)c1Cl)OC(C(=O)O)C2 (stereo unspecified)	0.315	513	126	173	25	80					K+ excretion [4]: 36 µequiv/min; Cl- excretion [5]: 102 µequiv/min; Na+ excretion [8]: 108 µequiv/min
NS(=O)(=O)c1cc(C(=O)O)c(NCc2ccco2)cc1Cl [FUROSEMIDE]	-0.02	1035	125	234	6	7					Urine volume [10]: 700 mL
O=C(c1cnsn1)c1cc2c(c(Cl)c1Cl)OC(C(=O)O)C2 (stereo unspecified)	0.096	88	230	284	38	82					Na+ excretion [11]: 767 µequiv/min
O=C(O)COc1ccc(C(=O)c2cccs2)c(Cl)c1Cl	0.437	318	43	56	7	15	3.3	1.8	5.4	395	Na+ excretion [15]: 144 µequiv/min; Cl- excretion [17]: 132 µequiv/min
N=C(N)NC(=O)C1Cc2cc(C(=O)c3cccs3)c(Cl)c(Cl)c2O1 (stereo unspecified)			143	159	72	98	4.9	1.2	4.8	212	Oral activity [18]: 4.8; Oral activity [19]: 1.2; Oral activity [20]: 4.9
O=C(c1cccs1)c1cc2c(c(Cl)c1Cl)O[C@@H](C(=O)O)C2	0.454	95	41	29	48	38	4.8	2.5	4.3	233	Cl- excretion [21]: 54 µequiv/min; K+ excretion [22]: 35 µequiv/min; Na+ excretion [23]: 118 µequiv/min
O=C(c1ccccc1)c1cc2c(c(Cl)c1Cl)OC(C(=O)O)C2 (stereo unspecified)			117	119	59	85					K+ excretion [24]: 19 µequiv/min
NS(=O)(=O)c1cc2c(cc1Cl)NCNS2(=O)=O [HYDROCHLOROTHIAZIDE]		144				112					Na+ excretion [25]: 166 µequiv/min; Cl- excretion [26]: 156 µequiv/min; K+ excretion [27]: 33 µequiv/min
O=C(c1ccc2c(c1)CC(C(=O)O)O2)c1cccs1 (stereo unspecified)			7	22	6	4					Urine volume [28]: 1 mL/min; Na+ excretion [29]: 193 µequiv/min
O=CC1Cc2cc(C(=O)c3cccs3)c(Cl)c(Cl)c2O1 (stereo unspecified)			107	144	74	84	16.3	3.1	21.6	337	Oral activity [30]: 3.1; Oral activity [31]: 21.6; Oral activity [32]: 16.3; Oral activity [33]: 337 mL
Cc1c(C(=O)c2cccs2)cc2c(c1C)OC(C(=O)O)C2 (stereo unspecified)			61	71		68					Na+ excretion [34]: 95 µequiv/min; Cl- excretion [35]: 72 µequiv/min; Urine volume [36]: 1 mL/min; K+ excretion [37]: 37 µequiv/min; Oral activity [38]: 29
CC(=O)c1cc2c(c(Cl)c1Cl)OC(C(=O)O)C2 (stereo unspecified)			76	161	13	26					Urine volume [39]: 0.4 mL/min; Oral activity [40]: 3
